Data as given in ChEMBL document CHEMBL3046103, “Antifungal synergistic effect of scopoletin, a hydroxycoumarin isolated from Melia azedarach L. fruits” (J Agric Food Chem, 2005).
Each block holds one compound with its values, some of them ahead of it.

Key:
[1] = system: Fusarium verticillioides; assay: Antifungal activity against Fusarium verticillioides assessed as growth inhibition by broth microdilution method
[2] = system: Fusarium; assay: Antifungal activity against Fusarium fusiformis assessed as growth inhibition at 1 mg/mL by broth microdilution method; type: functional
[3] = system: Fusarium; assay: Antifungal activity against Fusarium fusiformis assessed as growth inhibition by broth microdilution method; type: functional, organism-based
[4] = system: Fusarium incarnatum; assay: Antifungal activity against Fusarium incarnatum assessed as growth inhibition at 1 mg/mL by broth microdilution method; type: functional; conditions: read-out: GI
[5] = system: Fusarium incarnatum; assay: Antifungal activity against Fusarium incarnatum assessed as growth inhibition by broth microdilution method; type: functional, organism-based
[6] = system: Fusarium verticillioides; assay: Antifungal activity against Fusarium verticillioides assessed as growth inhibition at 1 mg/mL by broth microdilution method; type: functional
Method in brief: (§1)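 F. verticillioides strain M-7075, a maize isolate, was kept as a monosporic culture on V8 juice medium. Four-day-old spores were suspended at 10^5 spores/mL in glucose-mineral salts medium. Compound in filter-sterilized DMSO (final ≤2-4%) was tested at 0.10–1.70 mg/mL, in duplicate, alongside DMSO and untreated controls. Germination relative to control mycelial growth (100%) was scored visually by inverted microscope. MIC was the lowest concentration giving complete inhibition, and IC50 came from probit analysis.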

[7] = system: Fusarium verticillioides; assay: Antifungal activity against Fusarium verticillioides assessed as growth inhibition by broth microdilution method; type: functional, organism-based
Method in brief: as §1

- MIC [1]: 1000 µg/mL
Structure (SMILES): COc1cc(C2OCC3C(c4ccc(O)c(OC)c4)OCC23)ccc1O (racemic) [(+/-)-PINORESINOL]

- MIC [1]: 600 µg/mL
Structure (SMILES): COc1cc(C=O)ccc1O [VANILLIN]

- MIC [7]: 1500 µg/mL
Structure (SMILES): COc1cc2ccc(=O)oc2cc1O [SCOPOLETIN]
- inhibition at 1000 µg/mL [2]: 51.8%
- IC50 [3]: 820 µg/mL
- inhibition of growth at 1000 µg/mL [4]: 66.2%
- IC50 [5]: 470 µg/mL
- inhibition at 1000 µg/mL [6]: 90%
- IC50 [7]: 730 µg/mL

- MIC [1]: 400 µg/mL
Structure (SMILES): COc1cc(/C=C/C=O)ccc1O [CONIFERYL ALDEHYDE]
